Active and inactive are the calls of the source. The rule behind the calls is not given here.
Columns and labels:
MDA-MB-231 [1] = experiment: Effect on microtubule depolymerization in human MDA-MB-231 cells assessed as disorganized microtubule cytoskeleton at 3.6 uM after 2 hrs relative to control; type: functional, cell-based
Summary of the method: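 MDA-MB-231/ATCC cells grown on glass coverslips (1 × 10⁴ cells) for 24 h, then exposed to 3.6, 9, 18, 27 or 36 µM at 37 °C for 2 h. Fixed in 4% paraformaldehyde, permeabilized with Triton X-100, and immunostained for α-tubulin and ninein with DAPI counterstain. Interphase microtubule networks compared with untreated cells by confocal microscopy.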

HL-60 = experiment: Cytotoxicity against human HL60 cells; type: functional
Summary of the method: (§1)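 Tested in the NCI in vitro antitumor screening protocol across a tumor cell line panel. GI₅₀ is the concentration producing a 50% reduction in cell growth.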

MOLT-4 = experiment: Cytotoxicity against human MOLT4 cells; type: functional; summary of the method: as §1
RPMI-8226 = experiment: Cytotoxicity against human RPMI8226 cells; type: functional; summary of the method: as §1
SR = experiment: Cytotoxicity against human SR cells; type: functional; summary of the method: as §1
EKVX = experiment: Cytotoxicity against human EKVX cells; type: functional; summary of the method: as §1
HOP-62 = experiment: Cytotoxicity against human HOP62 cells; type: functional; summary of the method: as §1
NCI-H322M = experiment: Cytotoxicity against human NCI-H322M cells; type: functional; summary of the method: as §1
HCT-15 = experiment: Cytotoxicity against human HCT15 cells; type: functional; summary of the method: as §1
SNB-19 = experiment: Cytotoxicity against human SNB19 cells; type: functional; summary of the method: as §1
LOX IMVI = experiment: Cytotoxicity against human LOXIMVI cells; type: functional; summary of the method: as §1
M14 = experiment: Cytotoxicity against human M14 cells; type: functional; summary of the method: as §1
SK-MEL-2 = experiment: Cytotoxicity against human SK-MEL2 cells; type: functional
Summary of the method: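 Tested in the NCI in vitro antitumor screening protocol against human tumour cell lines.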

OVCAR-8 = experiment: Cytotoxicity against human OVCAR8 cells; type: functional; summary of the method: as §1
A498 = experiment: Cytotoxicity against human A498 cells; type: functional; summary of the method: as §1
SN12C = experiment: Cytotoxicity against human SN12C cells; type: functional; summary of the method: as §1
NCI/ADR-RES = experiment: Cytotoxicity against human NCI/ADR-RES cells; type: functional; summary of the method: as §1
MDA-MB-435 [2] = experiment: (§2) Cytotoxicity against human MDA-MB-435 cells; type: functional; summary of the method: as §1
UACC-62 = experiment: Cytotoxicity against human UACC62 cells; type: functional
Summary of the method: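 NCI in vitro antitumor screening protocol; GI50 taken as the concentration giving 50% reduction in cell growth.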

MDA-MB-435 [3] = experiment: as §2; type: functional; summary of the method: as §1; remark: listed apart in the source
K562 = experiment: Cell cycle arrest in human K562 cells assessed as accumulation at sub-G1 phase at 50 uM after 24 hrs by flow cytometry; type: functional
Summary of the method: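 K-562 human leukemia cells were grown in RPMI 1640 with 10% fetal calf serum, glutamine and penicillin/streptomycin at 37 °C in 5% CO₂. Cells were exposed to compound at 50 µM for 24 h, then pelleted and PBS-washed. They were fixed in ice-cold ethanol for 30 min, treated with 1 mg/mL RNase A at 37 °C for 30 min, and stained with propidium iodide and Triton X-100 for 30 min at room temperature in the dark. Per-phase and sub-G1 percentages came from flow cytometry gating.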

MDA-MB-231 [4] = experiment: Cell cycle arrest in human MDA-MB-231 cells assessed as accumulation of 2N cells at 3.6 uM after 24 hrs by flow cytometry; type: functional
MDA-MB-231 [5] = experiment: Cell cycle arrest in human MDA-MB-231 cells assessed as accumulation of 2N cells at 18.0 uM after 24 hrs by flow cytometry; type: functional
MDA-MB-231 [6] = experiment: Cell cycle arrest in human MDA-MB-231 cells assessed as accumulation of 2N cells at 27.0 uM after 24 hrs by flow cytometry; type: functional
MDA-MB-231 [7] = experiment: Cell cycle arrest in human MDA-MB-231 cells assessed as accumulation at sub-G1 phase at 9.0 uM after 24 hrs by flow cytometry; type: functional
MDA-MB-231 [8] = experiment: Cell cycle arrest in human MDA-MB-231 cells assessed as accumulation at sub-G1 phase at 18.0 uM after 24 hrs by flow cytometry; type: functional
MDA-MB-231 [9] = experiment: Cell cycle arrest in human MDA-MB-231 cells assessed as accumulation at sub-G1 phase at 27.0 uM after 24 hrs by flow cytometry; type: functional
MDA-MB-231 [10] = experiment: Cell cycle arrest in human MDA-MB-231 cells assessed as accumulation at sub-G1 phase at 36.0 uM after 24 hrs by flow cytometry; type: functional
MDA-MB-231 [11] = experiment: Cell cycle arrest in human MDA-MB-231 cells assessed as accumulation of 4N cells at 36.0 uM after 24 hrs by flow cytometry; type: functional
MDA-MB-231 [12] = experiment: Cell cycle arrest in human MDA-MB-231 cells assessed as accumulation of 2N cells at 3.6 uM after 72 hrs by flow cytometry; type: functional
MDA-MB-231 [13] = experiment: Cell cycle arrest in human MDA-MB-231 cells assessed as accumulation of 2N cells at 27.0 uM after 72 hrs by flow cytometry; type: functional
MDA-MB-231 [14] = experiment: Cell cycle arrest in human MDA-MB-231 cells assessed as accumulation of 2N cells at 36.0 uM after 72 hrs by flow cytometry; type: functional
MDA-MB-231 [15] = experiment: Cell cycle arrest in human MDA-MB-231 cells assessed as accumulation at sub-G1 phase at 9.0 uM after 72 hrs by flow cytometry; type: functional
MDA-MB-231 [16] = experiment: Cell cycle arrest in human MDA-MB-231 cells assessed as accumulation at sub-G1 phase at 27.0 uM after 72 hrs by flow cytometry; type: functional
MDA-MB-231 [17] = experiment: Cell cycle arrest in human MDA-MB-231 cells assessed as accumulation of 4N cells at 9.0 uM after 72 hrs by flow cytometry; type: functional
MDA-MB-231 [18] = experiment: Cell cycle arrest in human MDA-MB-231 cells assessed as accumulation of 4N cells at 27.0 uM after 72 hrs by flow cytometry; type: functional
MDA-MB-231 [19] = experiment: Cell cycle arrest in human MDA-MB-231 cells assessed as accumulation of >4N cells at 36.0 uM after 72 hrs by flow cytometry; type: functional
[20] = read-out: LC50 (the source's name)

## Nc1ccccc1C#C/C=C\C#Cc1ccccc1C(F)(F)F
MDA-MB-231 [1]
  Activity: Active
HL-60
  GI50: 0.358 µM
  TGI: > 100 µM
HL-60; [20]
  CC50: > 100 µM
MOLT-4
  GI50: > 100 µM
  TGI: > 100 µM
MOLT-4; [20]
  CC50: > 100 µM
RPMI-8226
  GI50: 0.738 µM
  TGI: > 100 µM
RPMI-8226; [20]
  CC50: > 100 µM
SR
  GI50: 0.247 µM
  TGI: 0.691 µM
SR; [20]
  CC50: > 100 µM
EKVX
  GI50: 0.358 µM
  TGI: 12.4 µM
EKVX; [20]
  CC50: 40.4 µM
HOP-62
  GI50: 0.77 µM
  TGI: 26.1 µM
HOP-62; [20]
  CC50: 69.5 µM
NCI-H322M
  GI50: 12.1 µM
  TGI: 27.9 µM
NCI-H322M; [20]
  CC50: 64.4 µM
HCT-15
  GI50: 1.26 µM
  TGI: 11.4 µM
HCT-15; [20]
  CC50: 51.1 µM
SNB-19
  GI50: 11.3 µM
  TGI: 39.9 µM
SNB-19; [20]
  CC50: > 100 µM
LOX IMVI
  GI50: 0.499 µM
  TGI: 10.5 µM
LOX IMVI; [20]
  CC50: 46.2 µM
M14
  GI50: 0.372 µM
  TGI: 13.2 µM
M14; [20]
  CC50: 49.4 µM
SK-MEL-2
  TGI: 26.5 µM
SK-MEL-2; [20]
  CC50: 67.2 µM
OVCAR-8
  GI50: 0.962 µM
  TGI: 21.5 µM
OVCAR-8; [20]
  CC50: 80.7 µM
A498
  GI50: 0.973 µM
  TGI: 13.1 µM
A498; [20]
  CC50: 40.7 µM
SN12C
  GI50: 0.348 µM
  TGI: 6.52 µM
SN12C; [20]
  CC50: 30.9 µM
NCI/ADR-RES
  GI50: 0.249 µM
  TGI: 0.68 µM
NCI/ADR-RES; [20]
  CC50: 28.5 µM
MDA-MB-435 [2]
  GI50: 0.4 µM
  TGI: 0.53 µM
UACC-62
  TGI: 0.808 µM
UACC-62; read-out: GI50
  GI50: 0.261 µM
UACC-62; [20]
  CC50: 29 µM
UACC-62; read-out: pGI50 (converted)
  GI50: 0.251 µM
MDA-MB-435 [3]
  GI50: 0.398 µM
K562
  Activity: 19.4%
MDA-MB-231 [4]
  Activity: 9.5%
MDA-MB-231 [5]
  Activity: 9.5%
MDA-MB-231 [6]
  Activity: 9.3%
MDA-MB-231 [7]
  Activity: 23.1%
MDA-MB-231 [8]
  Activity: 23.5%
MDA-MB-231 [9]
  Activity: 24.7%
MDA-MB-231 [10]
  Activity: 23.6%
MDA-MB-231 [11]
  Activity: 33.6%
MDA-MB-231 [12]
  Activity: 23.3%
MDA-MB-231 [13]
  Activity: 6.8%
MDA-MB-231 [14]
  Activity: 6.5%
MDA-MB-231 [15]
  Activity: 53.9%
MDA-MB-231 [16]
  Activity: 65.4%
MDA-MB-231 [17]
  Activity: 21.3%
MDA-MB-231 [18]
  Activity: 15%
MDA-MB-231 [19]
  Activity: 9.7%
